Our source for the MIC values is ChEMBL document CHEMBL1933008, “Novel 2-(2-(4-aryloxybenzylidene) hydrazinyl)benzothiazole derivatives as anti-tubercular agents” (2012).

Converted amounts (≈) assume the structure as drawn.

The subject of one assay is Mycobacterium tuberculosis. Put plainly: Antitubercular activity against Mycobacterium tuberculosis H37Rv after 7 days by Resazurin microtiter assay. Type of assay: functional. The conditions noted are these: 168 h. The method, boiled down: (§1)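 M. tuberculosis H37Rv suspension seeded at 10^5 cells per well in Middlebrook 7H9 broth. Compounds serially diluted directly on the plate; control got equivalent DMSO. Incubated 37 °C for 7 days, then 0.02% fresh resazurin added and incubated a further 48 h. MIC read visually as the lowest concentration giving complete inhibition (no blue-to-pink change).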
On the technique in general: The colour change of resazurin is a common sign of viable cells or microbes.
For the molecule `Clc1ccc(Oc2ccc(/C=N\Nc3nc4ccc(Cl)cc4s3)cc2)cc1`, 2.25 µg/mL (≈ 5.43 µM) was the least that counted as inhibitory (MIC).
Consider `O=[N+]([O-])c1ccc2nc(N/N=C\c3ccc(Oc4ccccc4)cc3)sc2c1`, for which inhibition of growth (MIC) required 29 µg/mL (≈ 74.3 µM). This MIC is about 13-fold higher than that of the molecule before.
Turning to `Cc1cc(Oc2ccc(/C=N\Nc3nc4ccccc4s3)cc2)ccc1Cl`, the MIC (in general, the smallest concentration in the dilution series that meets the test's criterion for growth inhibition) came out at 6.63 µg/mL (≈ 16.8 µM).
Same read-out and setting: under `Cc1ccc2nc(N/N=C\c3ccc(Oc4ccc(Cl)c(C)c4)cc3)sc2c1` stands 15 µg/mL (≈ 36.8 µM); under `O=[N+]([O-])c1ccc2nc(N/N=C\c3ccc(Oc4ccc(Cl)cc4Cl)cc3)sc2c1`, 23.5 µg/mL (≈ 51.2 µM); under `Cc1ccc2nc(N/N=C\c3ccc(Oc4ccccc4Cl)cc3)sc2c1`, 4.75 µg/mL (≈ 12.1 µM).
Same read-out and setting: under `O=Cc1ccc(Oc2ccccc2)cc1` stands 133 µg/mL (≈ 670 µM); under `NNc1nc2ccccc2s1`, 288 µg/mL (≈ 1740 µM); under `COc1ccc2nc(N/N=C\c3ccc(Oc4ccccc4)cc3)sc2c1`, 16.5 µg/mL (≈ 43.9 µM).
`Clc1ccc2nc(N/N=C\c3ccc(Oc4ccccc4)cc3)sc2c1` registered an MIC of 5.5 µg/mL (≈ 14.5 µM).
Molecule `Cc1ccc2nc(N/N=C\c3ccc(Oc4ccc(Cl)cc4)cc3)sc2c1` gave an MIC of 15 µg/mL (≈ 38.1 µM).
In the case of `Clc1ccccc1Oc1ccc(/C=N\Nc2nc3ccccc3s2)cc1`, it took 6 µg/mL (≈ 15.8 µM) to inhibit growth (MIC).
On to `COc1ccc2nc(N/N=C\c3ccc(Oc4ccc(Cl)cc4Cl)cc3)sc2c1`, for which the MIC came out at 27.5 µg/mL (≈ 61.9 µM). Compared with the last molecule, the MIC is about 4.6-fold higher.
Molecule `Cc1ccc2nc(NN)sc2c1` displayed an MIC of 222 µg/mL (≈ 1240 µM).
`Clc1ccc(Oc2ccc(/C=N/Nc3nc4ccc(Cl)cc4s3)cc2)c(Cl)c1` displayed an MIC of 1.5 µg/mL (≈ 3.34 µM).
With `Clc1ccc2nc(N/N=C\c3ccc(Oc4ccccc4Cl)cc3)sc2c1`, inhibition of growth (MIC) required 2 µg/mL (≈ 4.83 µM).
In turn, `Cc1cc(Oc2ccc(/C=N\Nc3nc4ccc(Cl)cc4s3)cc2)ccc1Cl` yielded an MIC of 4.5 µg/mL (≈ 10.5 µM). This MIC lies about 2.2-fold higher than the previous one.
`Clc1ccc(Oc2ccc(/C=N\Nc3nc4ccccc4s3)cc2)c(Cl)c1` registered an MIC of 2.63 µg/mL (≈ 6.35 µM).
As for `NNC(=O)c1ccncc1` [ISONIAZID], the MIC is 0.4 µg/mL (≈ 2.92 µM). Against the preceding molecule, the MIC is about 6.6-fold lower.
`Cc1cc(Oc2ccc(/C=N\Nc3nc4ccc([N+](=O)[O-])cc4s3)cc2)ccc1Cl` registered an MIC of 21.5 µg/mL (≈ 49 µM).
`Cc1ccc2nc(N/N=C\c3ccc(Oc4ccc(Cl)cc4Cl)cc3)sc2c1` gave an MIC of 12.6 µg/mL (≈ 29.3 µM).
The molecule `O=[N+]([O-])c1ccc2nc(N/N=C\c3ccc(Oc4ccc(Cl)cc4)cc3)sc2c1` showed an MIC of 26.5 µg/mL (≈ 62.4 µM).
Molecule `Cc1ccc2nc(N/N=C\c3ccc(Oc4ccccc4)cc3)sc2c1` displayed an MIC of 9.13 µg/mL (≈ 25.4 µM).
For the molecule `COc1ccc2nc(N/N=C\c3ccc(Oc4ccc(Cl)c(C)c4)cc3)sc2c1`, the MIC worked out at 27 µg/mL (≈ 63.7 µM).
In turn, `Clc1ccc(Oc2ccc(/C=N\Nc3nc4ccccc4s3)cc2)cc1` displayed an MIC of 2.94 µg/mL (≈ 7.74 µM).
Regarding `NNc1nc2ccc(Cl)cc2s1`, inhibition of growth (MIC) required 233 µg/mL (≈ 1170 µM).
With `COc1ccc2nc(N/N=C\c3ccc(Oc4ccccc4Cl)cc3)sc2c1`, the MIC came out at 19.5 µg/mL (≈ 47.6 µM). Compared with the last molecule, the MIC is about 12-fold lower.
`O=Cc1ccc(Oc2ccccc2Cl)cc1` had an MIC of 123 µg/mL (≈ 531 µM).
For `C(=N/Nc1nc2ccccc2s1)/c1ccc(Oc2ccccc2)cc1`, inhibition of growth (MIC) required 12.7 µg/mL (≈ 36.7 µM).
The molecule `O=[N+]([O-])c1ccc2nc(N/N=C\c3ccc(Oc4ccccc4Cl)cc3)sc2c1` came in with an MIC of 29.5 µg/mL (≈ 69.4 µM).
The same measure, in the same setting: in the case of `O=Cc1ccc(Oc2ccc(Cl)cc2)cc1` it was 117 µg/mL (≈ 504 µM); in that of `COc1ccc2nc(N/N=C\c3ccc(Oc4ccc(Cl)cc4)cc3)sc2c1`, 8 µg/mL (≈ 19.5 µM).

A further assay relates to Mycobacterium tuberculosis. Nature of the assay: Antitubercular activity against Mycobacterium tuberculosis.
Settings: not given
The format is functional. The method, boiled down:
as §1
In the case of `Oc1cc(Cl)ccc1Oc1ccc(Cl)cc1Cl` [TRICLOSAN], the lowest concentration to inhibit growth (MIC) was 5 µg/mL (≈ 17.3 µM).
